Hits are enriched below; roughly 4.6% of the tested compounds scored in any of these assays.
Pemphigus Ab inh = inhibitors of pemphigus antibody binding to human desmoglein-3 | P32926 | DSG3-coupled beads, scFv-anti-DSG3-GFP binding, flow cytometry; hits give low values | binding (percent of control), % at 10 µM | hit rate 0.48% among 310,000;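 active = binding more than 3 SD below its plate's average and above zero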;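 note: hits lower antibody fragment binding to DSG3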
Target sequence (P32926 whole entry, looked up, the tested form may be a part): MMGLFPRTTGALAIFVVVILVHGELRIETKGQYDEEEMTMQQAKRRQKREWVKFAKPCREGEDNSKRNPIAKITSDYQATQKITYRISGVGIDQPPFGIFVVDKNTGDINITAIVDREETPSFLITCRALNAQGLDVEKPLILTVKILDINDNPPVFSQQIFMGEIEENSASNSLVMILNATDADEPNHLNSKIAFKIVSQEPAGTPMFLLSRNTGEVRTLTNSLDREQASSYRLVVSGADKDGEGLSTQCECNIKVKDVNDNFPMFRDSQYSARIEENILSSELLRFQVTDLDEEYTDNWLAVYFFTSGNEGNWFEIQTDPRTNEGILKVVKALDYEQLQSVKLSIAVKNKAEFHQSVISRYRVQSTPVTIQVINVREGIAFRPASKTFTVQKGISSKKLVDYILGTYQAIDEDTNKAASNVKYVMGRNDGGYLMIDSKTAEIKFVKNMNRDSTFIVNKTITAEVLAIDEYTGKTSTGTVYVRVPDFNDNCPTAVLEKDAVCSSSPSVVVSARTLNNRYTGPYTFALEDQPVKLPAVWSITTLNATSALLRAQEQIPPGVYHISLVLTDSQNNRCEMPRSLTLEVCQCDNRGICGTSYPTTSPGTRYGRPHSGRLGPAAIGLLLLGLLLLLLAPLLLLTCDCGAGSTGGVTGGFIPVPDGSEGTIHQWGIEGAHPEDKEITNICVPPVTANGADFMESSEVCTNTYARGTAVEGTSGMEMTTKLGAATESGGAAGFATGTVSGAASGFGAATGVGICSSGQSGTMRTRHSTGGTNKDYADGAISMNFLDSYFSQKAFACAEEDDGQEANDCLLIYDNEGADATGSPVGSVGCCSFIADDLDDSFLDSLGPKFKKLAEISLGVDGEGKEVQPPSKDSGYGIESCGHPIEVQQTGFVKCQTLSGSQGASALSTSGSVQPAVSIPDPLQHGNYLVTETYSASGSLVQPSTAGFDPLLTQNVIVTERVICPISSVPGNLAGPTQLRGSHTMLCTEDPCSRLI
ALR H2O2 inh = human ALR oxidase inhibition via reduced H2O2; P55789; purified ALR, DTT oxidation, H2O2 HRP-luminol luminescence; inhibition, % (test concentration not listed); hit rate 3.8% among 290,000; AID 485317;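 active = mean replicate inhibition above about 79%, with every replicate also reaching it, limit read from the data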
NALP1 yeast inh = NALP1 inhibition | hit rate 0.61% among 280,000 | inhibition, % at 10 µM | S. cerevisiae NALP1/ASC/caspase-1 growth, X-gal OD620, 72 h; in the data active = inhibition mostly above about 24%, no sharp cut-off; inactive = mostly below about 32%
NLRP3 yeast inh = NALP3 inhibition in yeast. Yeast reconstituted NLRP3/ASC/caspase-1, beta-gal luminescence, 24 h. inhibition, % at 10 µM. hit rate 0.39% among 330,000;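 active = inhibition of 50% or more; inactive = inhibition below 50%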
PolyA inh = inhibitors of polyadenylation in S. cerevisiae; AID 1875; hit rate 0.02% among 300,000; activity score, % at 12 µM; S. cerevisiae SKY197-pL101 polyadenylation reporter, beta-gal luminescence; efflux-impaired pdr1/pdr3 knockout yeast; score 100 = 6 SD above DMSO;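 active = lowest replicate activity score at least 50, where 100 means six control SD above control mean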;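 note: yeast exposed to compound for 9 h at 30 °C; higher score means more reporter readthrough which indicates perturbed polyadenylation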
Arrestin-AP2 inh = blocks beta-arrestin peptide binding to AP2 adaptin; FITC-arrestin peptide / GST-AP2 beads, flow cytometry; AP2 beta2 appendage carries R879A mutation; inhibition, % at 10 µM; hit rate 0.31% among 340,000;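 active = inhibition above a set limit, near 3 SD of compounds lacking own fluorescence, cut at about 54% in these data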
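Material – GST-tagged AP2 beta2-adaptin appendage (R879A) on 4 µm glutathione beads · Probe or stimulus – fluorescein-tagged arrestin peptide at 50 nM final · Timing – 12 min plus 1 h, RT · Detection – bead flow cytometry, FITC channel · Read-out basis – inhibition as reduced fluorescein signal on beads, percent · Medium – PBS plus Tween 20 (0.05%) and BSA (0.1%)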
Numbers stand for hits; – = inactive; ? = inconclusive; · = not tested or not shown.

SMILES | Pemphigus Ab inh | ALR H2O2 inh | NALP1 yeast inh | NLRP3 yeast inh | PolyA inh | Arrestin-AP2 inh
N#CCC(=O)Nc1ccc(C(=O)OCC(=O)NC(=O)Cc2ccccc2)cc1 | – | 99 | · | – | – | –
Cc1cc2nc(-c3cccnc3SCC(=O)NCc3ccco3)[nH]c2cc1C | – | 99 | · | – | – | –
CCOC(=O)c1ccc(S(=O)(=O)NCCN(CC)CC)cc1 | – | – | – | – | – | –
Cc1ccn2cc(-c3ccc(NC(=O)c4ccco4)cc3)nc2c1 | – | – | 46 | – | – | –
N#CC(C(=O)Nc1ccccc1)=C1Nc2ccccc2N1 | · | 86 | – | – | – | –
Cc1ccc(CS(=O)Cc2ccc(C(=O)N3CCN(c4ccccc4)CC3)o2)cc1 (stereo unspecified) | – | 94 | – | – | – | –
O=C(c1ccncc1)N(Cc1cc2ccccc2[nH]c1=O)C1CCCCC1 | – | · | – | – | – | –
COc1ccc(C(=O)Nc2ccccc2N2CCCC2)cc1 | – | 93.6 | – | – | – | –
Cc1cc(O)ccc1Nc1nc(-c2sc(N)nc2C)cs1 | – | 85.3 | – | – | – | –
CC(=O)Nc1ccc(-c2csc(N/N=C(/C)c3ccccc3)n2)cc1 | – | 99 | · | – | – | –
Cc1ccc(Sc2nc(-c3ccccc3)nnc2C(F)(F)F)cc1 | – | 97.8 | – | – | – | –
O=C(Nc1nnc(S(=O)(=O)N2CCCCCC2)s1)c1ccccc1F | – | – | – | – | – | –
COc1cc(C(=O)NCC(c2cccs2)N2CCOCC2)ccc1OCc1ccc(Cl)cc1 (stereo unspecified) | – | · | · | · | · | ·
NS(=O)(=O)c1ccc(NC(=S)NNC(=O)c2ccc(Br)o2)cc1 | – | 95 | – | – | – | –
Cc1cc2ccccc2n1CCNC(=O)C1CC1 | – | – | – | – | – | –
c1ccc2c(c1)COc1c3ncccc3nn1-2 | – | · | · | · | · | ·
CC1Cc2ccccc2N1C(=O)COC(=O)c1cccnc1Cl (stereo unspecified) | · | – | – | – | – | –
Cc1cc(C)n2nc(C(=O)OCC(=O)NCc3ccc(F)cc3)nc2n1 | ? | – | · | – | · | –
NC(=O)CS(=O)(=O)c1nc2ccccc2n1Cc1ccccc1F | – | – | – | – | – | –
NC(=O)CC(NC(=O)Cc1ccc(Br)cc1)c1ccc(N2CCC(Br)CC2)c([N+](=O)[O-])c1 (stereo unspecified) | – | – | · | – | – | –
COCCNC(=S)N/N=C/c1ccc(N2CCOCC2)cc1 | – | 99 | – | – | – | –
N#CCCN(C(=S)Nc1ccc(S(=O)(=O)N2CCOCC2)cc1)c1ccccc1F | – | · | · | – | · | –
COc1ccc(Nc2c3ccccc3nc3ccccc23)cc1 | – | 100 | · | – | – | –
COc1cccc(CN2CCC(n3nccc3NC(=O)CCOc3ccccc3)CC2)c1O | ? | 94 | – | – | – | –
CC(C)(C)OC(=O)C[C@@H]1C/C=C\C[C@@H](CC(=O)N[C@H](CO)Cc2ccccc2)C(=O)N2CCC[C@H]2COC1=O | – | – | · | – | · | –
SMILES | Pemphigus Ab inh | ALR H2O2 inh | NALP1 yeast inh | NLRP3 yeast inh | PolyA inh | Arrestin-AP2 inh
CCOc1ccccc1NC(=O)C(c1ccccc1)N1CCN(C(=O)c2ccco2)CC1 (stereo unspecified) | · | – | · | – | · | –
Cc1cccc(NC(=O)CSc2ncnc3sc(C)cc23)c1 | – | – | – | – | – | –
COc1ccc(-c2csc(C3=C(O)CN(CCCN4CCCC4=O)C3=N)n2)cc1OC | – | 96 | – | – | – | –
CCC(c1nnnn1Cc1ccc2c(c1)OCO2)N1CCN(c2ccc(F)cc2)CC1 (stereo unspecified) | · | – | – | – | – | –
CC(C)c1ccc(NC2CCCN(C(=O)CSc3nncn3C)C2)cc1 (stereo unspecified) | – | 90.8 | – | – | – | –
O=C(CCC(=O)NNC(=O)COc1ccc(Br)cc1)NCc1ccccc1 | 1.9 | – | – | – | – | –
COc1ccc(NCc2nnc(SCC(=O)c3ccc(OC)cc3)o2)cc1 | – | 98 | – | – | – | –
O=C(O)c1cccc(-n2c(O)c(C=C3N=c4ccccc4=N3)sc2=S)c1 | – | 99 | – | – | – | –
O=C(CCCn1c(=S)[nH]c2cc3c(cc2c1=O)OCO3)N1CCN(C2CCCCC2)CC1 | – | 83 | – | – | – | –
CCc1nnc(NC(=O)CSc2nnc(Cc3ccccc3)o2)s1 | – | – | – | – | – | –
CC1=CC(=O)C(Sc2ccc(C)cc2)=CC1=O | – | · | · | · | · | ·
CN1CC(=O)N2C(c3ccc(Cl)cc3)c3[nH]c4ccccc4c3C[C@H]2C1=O (stereo partly specified) | – | 99 | – | – | – | –
COC(=O)c1ccccc1NC(=O)N1c2ccccc2CC1C (stereo unspecified) | – | – | – | – | – | –
O=C1NC(c2cccc(OCc3ccccc3)c2)Nc2ccccc21 (stereo unspecified) | – | · | · | · | · | –
CCCNC(=O)c1[nH]c(C)c(C(C)=O)c1C | – | – | – | – | – | –
CCc1nc(SCC(=O)NNC(=O)c2ccc(OC)cc2)c2ccccc2n1 | – | – | – | – | – | –
O=S(=O)(c1cccc(-c2cn3ccccc3n2)c1)N1CCCCC1 | – | – | – | – | – | –
Oc1[nH]c2ccccc2c1C1=NCCCCC1 | – | 93 | – | – | – | –
Cc1onc(-c2ccccc2)c1C(=O)NCCCc1ccccc1 | – | – | · | – | · | –
C=CC[C@H](CC(=O)N(CCO)Cc1ccccc1)C(=O)N[C@H](COC(=O)[C@@H](CC=C)Cc1ccc(F)cc1)Cc1ccccc1 | – | – | · | – | · | –
CCOC(=O)C1ON2CCCCC2C1(O)C(F)(F)F (stereo unspecified) | – | – | – | – | – | –
Cn1cccc1C(=O)OCC(=O)N1CCN(c2ccccc2)CC1 | – | 98 | · | – | · | –
Cc1ccc(C(C[N+](=O)[O-])c2c(C)[nH]n(-c3ccccc3)c2=O)cc1 (stereo unspecified) | – | – | 105 | – | – | –
Cc1c(C(=O)NNC(=S)Nc2ccc(S(N)(=O)=O)cc2)oc2ccccc12 | – | 99 | – | – | – | –
Cc1ccccc1C(=O)Nc1ccc2c(c1)OCCO2 | – | – | – | – | – | –
CCCCC(c1nnnn1CC1CCCO1)N1CCN(Cc2ccccc2)CC1 (stereo unspecified) | – | – | – | – | – | –

Screening results (PubChem)
